Laboratory results from paper PMC5199614 (Journal of bone and mineral research : the official journal …, 2016).

Experiments:
[1] = humans, cited from earlier work
C57BL/6J mice [2] = assay: Plasma Pi after iv injection in mice; type: in vivo, mouse; conditions: iv 50 nmol/kg; for time of Pi nadir: after injection; for decline of blood phosphate (Pi) at the nadir: n = 6 per group
C57BL/6J mice [3] = assay: Blood ionized calcium after iv injection in mice; type: in vivo, mouse; conditions: iv 50 nmol/kg; for peak blood Ca^2+ increase above pre-injection (t = 0) level: n = 6 per group
[4] = Persistence of injected ligand in mouse blood and urine; conditions: mice, iv 50 nmol/kg, 1 μL plasma in PBS, n = 6
[5] = tested on: renal proximal tubule cells; type: in vivo, mouse; conditions: 5 minutes (NS^TMR) or 5 or 60 minutes after iv injection
C57BL/6J mice [6] = assay: Blood 1,25; type: in vivo, mouse; conditions: iv 50 nmol/kg; for blood 1,25(OH)2D relative to vehicle-injected mice: 2 hours after injection
[7] = tested on: PTHR1-expressing GP-2.3 cells; assay: Confocal microscopy of ligand internalization in GP-2.3 and GS-22A cells; type: cell-based, human; conditions: 100 nM; for ligand localization in GP-2.3 cells: 15 minutes at 21°C, confocal TMR fluorescence; for TMR fluorescence in parental GS-22A cells (not transfected with PTHR1): confocal microscopy
How it was run: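 GP-2.3 cells (HEK-293 with stable human PTHR1 and glosensor) and parental GS-22A cells (glosensor only) were grown on coverslips to ~75% confluence. Cells were exposed to TMR-ligand at 100 nM in HBB for 15 min at 21°C, or for 30 min at 4°C to block internalization. They were then rinsed thrice, fixed in 4% formalin for 5 min and mounted with DAPI. Confocal imaging used 405/559 nm excitation.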

human PTHR1 = biological target: T1, human PTHR1 (Homo sapiens, UniProt Q03431); assay: cAMP signaling; type: cell-based; conditions: GP-2.3 cells; for Emax (cAMP-dependent luminescence): vehicle 1.3 ± 0.1, means ±SEM of 10 experiments
T1 sequence (Q03431 27-593): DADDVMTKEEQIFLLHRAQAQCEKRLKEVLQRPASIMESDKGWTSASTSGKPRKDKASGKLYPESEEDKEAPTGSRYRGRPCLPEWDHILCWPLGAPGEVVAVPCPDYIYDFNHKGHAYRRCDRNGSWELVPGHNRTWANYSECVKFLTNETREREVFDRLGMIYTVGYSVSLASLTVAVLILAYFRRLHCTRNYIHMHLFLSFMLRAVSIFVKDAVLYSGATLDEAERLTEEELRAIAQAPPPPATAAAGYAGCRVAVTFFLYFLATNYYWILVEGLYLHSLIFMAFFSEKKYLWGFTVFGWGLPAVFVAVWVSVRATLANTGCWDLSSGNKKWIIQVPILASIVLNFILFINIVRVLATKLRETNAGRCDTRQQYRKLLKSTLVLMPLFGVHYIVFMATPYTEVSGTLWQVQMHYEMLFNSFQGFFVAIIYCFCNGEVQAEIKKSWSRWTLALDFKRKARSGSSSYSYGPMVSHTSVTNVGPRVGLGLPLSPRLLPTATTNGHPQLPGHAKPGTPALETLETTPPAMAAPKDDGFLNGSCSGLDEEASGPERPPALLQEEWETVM

C57BL/6J mice [8] = assay: Urinary fractional excretion of Ca and Pi after iv injection in mice; type: in vivo, mouse; conditions: iv 50 nmol/kg, spot urine

Substance	time of Pi nadir (C57BL/6J mice [2]) [h]	decline of blood phosphate (Pi) at the nadir (C57BL/6J mice [2]) [%]	peak blood Ca^2+ increase above pre-injection (t = 0) level (C57BL/6J mice [3])	time of return of blood Ca^2+ to baseline (C57BL/6J mice [3]; post-injection) [h]	immunostained phosphorylated PKA substrate in kidney sections [5]	blood 1,25(OH)2D relative to vehicle-injected mice (C57BL/6J mice [6])	ligand localization in GP-2.3 cells [7]	TMR fluorescence in parental GS-22A cells (not transfected with PTHR1) [7]	Emax (cAMP-dependent luminescence) (human PTHR1) [cps × 10^−3]	further results
PTH(1-84)	–	–	–	–	–	–	–	–	–	serum half-time ([1]; injected subcutaneously): about 2.5 hours
PTH(1-34)	–	–	–	–	–	–	–	–	–	half-time (t1/2) of disappearance from the circulation ([1]; injected intravenously): 10 ± 0.5 min; half-time ([1]; subcutaneous injection): about 1 hour
[Lys^13(TMR), Cys^35]PTH(1-35) [PTH^TMR]	1	27	~ 8%	≤ 24	clear staining for pPKA substrate	about threefold	located predominantly in internalized vesicles	No such TMR fluorescence was observed	184 ± 12	time of return of Pi to baseline (C57BL/6J mice [2]): ≤ 4 h; last time point at which plasma TMR fluorescence was detected [4]: 2 h
[Lys^13(tetramethyl rhodamine {TMR}), Cys^35(PEG-20,000 Da)]PTH(1-35) [PEG-PTH^TMR]	2	42	~ 21%	96	at least comparable to that observed with the PTH^TMR ligand	about threefold	located predominantly in internalized vesicles	No such TMR fluorescence was observed	178 ± 14	time of peak blood Ca^2+ (C57BL/6J mice [3]; post-injection): 24 h; blood 1,25(OH)2D (C57BL/6J mice [6]; 24 hours after injection): marked increases; duration of effects on urinary fractional excretion of Ca and Pi (C57BL/6J mice [8]): up to 24 hours; potency (EC50) relative to PTH(1-34) and PTH^TMR (human PTHR1; cAMP): about three- to fivefold weaker
TMR-NNGEDHSQITKV [NS^TMR, reference compound]	–	–	–	–	little or no green fluorescence	–	–	–	–	–
